Measured values published in ChEMBL document CHEMBL4689842, “EUbOPEN Chemogenomics Library wave 1” (2021).
Where “and” joins values, the source holds several entries; their conditions need not be identical. Equal entries are not always repeated.

Test system: HEK-293T
Test: Multiplex assay against HEK293T;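 on Population Tubulin-Different-Phenotype (%): share of the cells with healthy nuclei that show this phenotype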
Assay type: toxicity, cell-based
Settings: human
Summary of the method: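 At seeding, live cells were stained with Hoechst33342, BioTracker Green Microtubule Cytoskeleton Dye, MitoTracker Red and Annexin V Alexa Fluor 680. After compound addition they were imaged on a CQ1 microscope at 37°C and 5% CO2, and CellPathfinder machine-learning gating sorted them into Hoechst high-intensity objects or normal cells, with normal cells further split into healthy, pyknosed or fragmented nuclei and pyknosed cells into mitotic or apoptotic. Tubulin, mitochondrial-mass and membrane-permeability phenotypes are given as per cents of cells with healthy nuclei.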

[1] = 12 h, 1 µM, compound concentration 1 uM, replicate 1
[2] = 12 h, 1 µM, compound concentration 1 uM, replicate 2
[3] = 12 h, 10 µM, compound concentration 10 uM, replicate 1
[4] = 12 h, 10 µM, compound concentration 10 uM, replicate 2
[5] = 24 h, 1 µM, compound concentration 1 uM, replicate 1
[6] = 24 h, 1 µM, compound concentration 1 uM, replicate 2
[7] = 24 h, 10 µM, compound concentration 10 uM, replicate 1
[8] = 24 h, 10 µM, compound concentration 10 uM, replicate 2
[9] = 48 h, 1 µM, compound concentration 1 uM, replicate 1
[10] = 48 h, 1 µM, compound concentration 1 uM, replicate 2
[11] = 48 h, 10 µM, compound concentration 10 uM, replicate 1
[12] = 48 h, 10 µM, compound concentration 10 uM, replicate 2

In the case of Nc1c(C(=O)NCc2ccc(C(=O)NCCCC3CCCCC3)cc2)cnn1-c1ccccc1 [SR-318], the “Population Apoptotic (%)” value [1] is reported as 38% and 53% and 33%, the “Population Fragmented Nuclei (%)” value [1] is reported as 11% and 10% and the “Population Healthy Nuclei (%)” value [1] is reported as 45% and 28% and 41%. The “Population Hoechst High Intensity Objects (%)” value [1] was 13% and 14% and 11%, the “Population Membrane Permeable-Phenotype (%)” value [1] was 1% and the “Population Mitochondria Different-Phenotype (%)” value [1] was 68% and 75% and 77%. The “Population Mitotic Cells (%)” value [1] was 61% and 46% and 66%, the “Population Normal (%)” value [1] was 86% and 85% and 88% and the “Population Pyknosed Nuclei (%)” value [1] was 45% and 60% and 48%. The “Population Tubulin-Different-Phenotype (%)” value [1] was 37% and 47% and 50%, the “Total Cell Count” value [1] was 564 and 341 and 583 and the “Population Apoptotic (%)” value [2] was 8% and 14% and 10%. The “Population Fragmented Nuclei (%)” value [2] was 9% and 6%, the “Population Healthy Nuclei (%)” value [2] was 39% and 42% and 51% and the “Population Hoechst High Intensity Objects (%)” value [2] was 4% and 5% and 2%. For the same molecule, the “Population Membrane Permeable-Phenotype (%)” value [2] was 8% and 6% and 4%, the “Population Mitochondria Different-Phenotype (%)” value [2] was 22% and 14% and 17% and the “Population Mitotic Cells (%)” value [2] was 91% and 85% and 89%. The “Population Normal (%)” value [2] was 95% and 94% and 97%, the “Population Pyknosed Nuclei (%)” value [2] was 51% and 47% and 41% and the “Population Tubulin-Different-Phenotype (%)” value [2] was 18% and 20% and 15%. The “Total Cell Count” value [2] was 208 and 203 and 249, the “Population Apoptotic (%)” value [3] was 43% and 67% and 60% and the “Population Fragmented Nuclei (%)” value [3] was 13% and 17% and 12%. For the same molecule, the “Population Healthy Nuclei (%)” value [3] was 21% and 14% and 18%, the “Population Hoechst High Intensity Objects (%)” value [3] was 16% and 13% and 15% and the “Population Membrane Permeable-Phenotype (%)” value [3] was 5% and 2% and 1%. The “Population Mitochondria Different-Phenotype (%)” value [3] was 97% and 100% and 94%, the “Population Mitotic Cells (%)” value [3] was 56% and 32% and 39% and the “Population Normal (%)” value [3] was 83% and 86% and 84%. For the same molecule, the “Population Pyknosed Nuclei (%)” value [3] was 64% and 68%, the “Population Tubulin-Different-Phenotype (%)” value [3] was 90% and 89% and 92% and the “Total Cell Count” value [3] was 492 and 305 and 342. For the same molecule, the “Population Apoptotic (%)” value [4] was 42% and 40% and 53%, the “Population Fragmented Nuclei (%)” value [4] was 2% and 5% and the “Population Healthy Nuclei (%)” value [4] was 31% and 23%. The “Population Hoechst High Intensity Objects (%)” value [4] was 6% and 3%, the “Population Membrane Permeable-Phenotype (%)” value [4] was 7% and 4% and the “Population Mitochondria Different-Phenotype (%)” value [4] was 82% and 78% and 79%. For the same molecule, the “Population Mitotic Cells (%)” value [4] was 57% and 59% and 46%, the “Population Normal (%)” value [4] was 93% and 96% and the “Population Pyknosed Nuclei (%)” value [4] was 66% and 62% and 70%. For the same molecule, the “Population Tubulin-Different-Phenotype (%)” value [4] was 78% and 84%, the “Total Cell Count” value [4] was 272 and 248 and 191 and the “Population Apoptotic (%)” value [5] was 42% and 41% and 52%. The “Population Fragmented Nuclei (%)” value [5] was 12% and 10% and 16%, the “Population Healthy Nuclei (%)” value [5] was 40% and 46% and 27% and the “Population Hoechst High Intensity Objects (%)” value [5] was 15% and 12%. The “Population Membrane Permeable-Phenotype (%)” value [5] was 3% and 1% and 5%, the “Population Mitochondria Different-Phenotype (%)” value [5] was 71% and 56% and 69% and the “Population Mitotic Cells (%)” value [5] was 57% and 58% and 47%. For the same molecule, the “Population Normal (%)” value [5] was 84% and 87%, the “Population Pyknosed Nuclei (%)” value [5] was 46% and 43% and 55% and the “Population Tubulin-Different-Phenotype (%)” value [5] was 48% and 34% and 54%. For the same molecule, the “Total Cell Count” value [5] was 634 and 591 and 363, the “Population Apoptotic (%)” value [6] was 11% and 13% and 5% and the “Population Fragmented Nuclei (%)” value [6] was 5% and 9% and 6%. For the same molecule, the “Population Healthy Nuclei (%)” value [6] was 64% and 62% and 70%, the “Population Hoechst High Intensity Objects (%)” value [6] was 2% and the “Population Membrane Permeable-Phenotype (%)” value [6] was 7%. For the same molecule, the “Population Mitochondria Different-Phenotype (%)” value [6] was 14% and 23% and 18%, the “Population Mitotic Cells (%)” value [6] was 88% and 86% and 94% and the “Population Normal (%)” value [6] was 97%. For the same molecule, the “Population Pyknosed Nuclei (%)” value [6] was 30% and 27% and 22%, the “Population Tubulin-Different-Phenotype (%)” value [6] was 22% and 26% and 15% and the “Total Cell Count” value [6] was 245 and 241 and 330. The “Population Apoptotic (%)” value [7] was 50% and 60% and 64%, the “Population Fragmented Nuclei (%)” value [7] was 18% and 20% and the “Population Healthy Nuclei (%)” value [7] was 22% and 16% and 17%. The “Population Hoechst High Intensity Objects (%)” value [7] was 19% and 15% and 14%, the “Population Membrane Permeable-Phenotype (%)” value [7] was 0% and the “Population Mitochondria Different-Phenotype (%)” value [7] was 98% and 97% and 96%. For the same molecule, the “Population Mitotic Cells (%)” value [7] was 49% and 39% and 35%, the “Population Normal (%)” value [7] was 80% and 84% and 85% and the “Population Pyknosed Nuclei (%)” value [7] was 58% and 63% and 61%. For the same molecule, the “Population Tubulin-Different-Phenotype (%)” value [7] was 94% and 86% and 90%, the “Total Cell Count” value [7] was 489 and 314 and 331 and the “Population Apoptotic (%)” value [8] was 61% and 57% and 59%. For the same molecule, the “Population Fragmented Nuclei (%)” value [8] was 6% and 3%, the “Population Healthy Nuclei (%)” value [8] was 42% and 47% and 50% and the “Population Hoechst High Intensity Objects (%)” value [8] was 4% and 5%. For the same molecule, the “Population Membrane Permeable-Phenotype (%)” value [8] was 3% and 1% and 2%, the “Population Mitochondria Different-Phenotype (%)” value [8] was 90% and 89% and 87% and the “Population Mitotic Cells (%)” value [8] was 38% and 42% and 40%. For the same molecule, the “Population Normal (%)” value [8] was 95% and 94%, the “Population Pyknosed Nuclei (%)” value [8] was 50% and 49% and 46% and the “Population Tubulin-Different-Phenotype (%)” value [8] was 93%. The “Total Cell Count” value [8] was 222 and 291 and 281, the “Population Apoptotic (%)” value [9] was 50% and 32% and 31% and the “Population Fragmented Nuclei (%)” value [9] was 17% and 13% and 15%. The “Population Healthy Nuclei (%)” value [9] was 35% and 64% and 52%, the “Population Hoechst High Intensity Objects (%)” value [9] was 15% and 9% and 12% and the “Population Membrane Permeable-Phenotype (%)” value [9] was 0%. For the same molecule, the “Population Mitochondria Different-Phenotype (%)” value [9] was 46% and 27% and 47%, the “Population Mitotic Cells (%)” value [9] was 50% and 67% and 68% and the “Population Normal (%)” value [9] was 84% and 90% and 87%. For the same molecule, the “Population Pyknosed Nuclei (%)” value [9] was 46% and 21% and 32%, the “Population Tubulin-Different-Phenotype (%)” value [9] was 28% and 25% and 40% and the “Total Cell Count” value [9] was 384 and 851 and 794. The “Population Apoptotic (%)” value [10] was 20% and 10% and 15%, the “Population Fragmented Nuclei (%)” value [10] was 7% and 9% and 3% and the “Population Healthy Nuclei (%)” value [10] was 82% and 81%. The “Population Hoechst High Intensity Objects (%)” value [10] was 4%, the “Population Membrane Permeable-Phenotype (%)” value [10] was 3% and 1% and the “Population Mitochondria Different-Phenotype (%)” value [10] was 9% and 7% and 13%. For the same molecule, the “Population Mitotic Cells (%)” value [10] was 79% and 89% and 84%, the “Population Normal (%)” value [10] was 95% and the “Population Pyknosed Nuclei (%)” value [10] was 10% and 9% and 15%. For the same molecule, the “Population Tubulin-Different-Phenotype (%)” value [10] was 24% and 17% and 22%, the “Total Cell Count” value [10] was 386 and 610 and 321 and the “Population Apoptotic (%)” value [11] was 68% and 72% and 52%. For the same molecule, the “Population Fragmented Nuclei (%)” value [11] was 28% and 25%, the “Population Healthy Nuclei (%)” value [11] was 22% and 19% and 26% and the “Population Hoechst High Intensity Objects (%)” value [11] was 13% and 18% and 16%. The “Population Membrane Permeable-Phenotype (%)” value [11] was 0%, the “Population Mitochondria Different-Phenotype (%)” value [11] was 98% and 96% and 95% and the “Population Mitotic Cells (%)” value [11] was 31% and 27% and 47%. The “Population Normal (%)” value [11] was 86% and 81% and 84%, the “Population Pyknosed Nuclei (%)” value [11] was 48% and 55% and the “Population Tubulin-Different-Phenotype (%)” value [11] was 98% and 94% and 82%. The “Total Cell Count” value [11] was 329 and 319 and 500, the “Population Apoptotic (%)” value [12] was 66% and the “Population Fragmented Nuclei (%)” value [12] was 5% and 7% and 8%. For the same molecule, the “Population Healthy Nuclei (%)” value [12] was 69% and 65% and 61%, the “Population Hoechst High Intensity Objects (%)” value [12] was 3% and 6% and the “Population Membrane Permeable-Phenotype (%)” value [12] was 2% and 1%. For the same molecule, the “Population Mitochondria Different-Phenotype (%)” value [12] was 85% and 90% and 93%, the “Population Mitotic Cells (%)” value [12] was 33% and the “Population Normal (%)” value [12] was 96% and 93%. The “Population Pyknosed Nuclei (%)” value [12] was 25% and 26% and 30%, the “Population Tubulin-Different-Phenotype (%)” value [12] was 95% and the “Total Cell Count” value [12] was 373 and 318 and 253.
